# Data taken from PubChem BioAssay.
# Calls of active or inactive are those of the source.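 Rule for the calls, unless noted: active = inhibition of the reporter signal at or above 50%; inactive = inhibition below 50%.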
# Tests used:
# [1] = inhibitors of TNFa-induced NFkB p65 translocation, primary screen, imaging, HUVEC, MLSMR starter and 10KST1 sets (AID 438;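 active = inhibition above 20% together with a positive visual image hit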;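 note: compound added about 3h40 before a 20 min TNFalpha stimulation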;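 for inhibition: signal is the nuclear over cytoplasmic p65 intensity ratio per well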); settings: HUVEC TNFa-induced p65 nuclear translocation; cell count: measured here: nuclei count (cytotoxicity indicator), at 2.08 µM; inhibition: at 2 µM, stronger effect = higher value, 0% TNFa-plus-vehicle, 100% no-TNFa wells
# [2] = inhibitors of mutant huntingtin aggregation, primary screen, imaging, exon1htt(103Q)mCFP cells, high-content imaging (AID 483;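 active = visual image review flags a hit and inhibition of aggregation exceeds 20%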;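 note: compound exposure lasted 3 days before fixation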;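 for nuclei count: percent of the per-plate median nuclei count of sample wells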); settings: exon1htt(103Q)mCFP cell line, aggregate imaging, at 2 µM; inhibition of aggregation: stronger effect = higher value; nuclei count: measured here: cell count, toxicity
# [3] = inhibitors of E-selectin induction by TNFa, primary screen, imaging, HUVEC, immunofluorescence, MLSMR starter and 10KST1 sets (AID 487;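 active = visually confirmed hit in the image check and inhibition above 20%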;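 for inhibition: signal is fraction of cell area covered by stained E-selectin grains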;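 for nuclei count: 100% = median nuclei count of all wells on the same plate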); settings: HUVEC TNFalpha-induced E-selectin immunofluorescence imaging, at 2 µM; inhibition: stronger effect = higher value; nuclei count: measured here: cell number, toxicity
# [4] = target: Voltage-gated potassium channel subunit beta-2 (Rattus norvegicus) (UniProt P62483); test: KvBeta enzyme negative modulators, primary screen, biochemical, NADPH fluorescence (AID 622;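 active = fluorescence slope higher than the sample average by over 3 SD, cut at about -0.22 in these data, passing the limit was not always enough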;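 note: slope of raw intensity against log time taken from 70 to 1610 s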); settings: recombinant KvBeta, 4-cyanobenzaldehyde reduction, at 10 µM, stronger effect = higher value
# Voltage-gated potassium channel subunit beta-2 (Rattus norvegicus), sequence (P62483 whole entry, looked up): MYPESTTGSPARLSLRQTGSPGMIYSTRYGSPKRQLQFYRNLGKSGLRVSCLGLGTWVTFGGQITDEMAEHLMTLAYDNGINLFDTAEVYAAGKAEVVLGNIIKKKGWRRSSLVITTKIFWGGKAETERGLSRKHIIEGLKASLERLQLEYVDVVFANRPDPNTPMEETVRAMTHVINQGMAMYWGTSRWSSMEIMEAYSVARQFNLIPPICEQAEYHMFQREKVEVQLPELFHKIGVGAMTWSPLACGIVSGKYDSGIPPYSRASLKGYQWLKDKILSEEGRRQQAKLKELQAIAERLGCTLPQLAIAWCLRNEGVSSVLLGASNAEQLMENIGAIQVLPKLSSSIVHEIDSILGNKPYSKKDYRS
# [5] = target: Voltage-gated potassium channel subunit beta-2 (Rattus norvegicus) (UniProt P62483); test: KvBeta positive modulators, primary screen, biochemical, NADPH fluorescence (AID 623;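 active = NADPH fluorescence slope more negative than the mean of all samples by about 3 SD, 99.7% confidence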;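 note: fluorescence intensity change per second fitted from 20 to 320 s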); settings: Recombinant KvBeta, NADPH fluorescence decrease slope, 10 min; at 10 µM; stronger effect = lower value
# [6] = target: Muscarinic acetylcholine receptor M4 (Homo sapiens) (UniProt P08173); test: compounds altering M4/GIRK thallium flux, either direction, primary screen, M4 allosteric agonist project, cell-based, HEK293 M4/GIRK, BTC-AM (AID 625;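 active = fluorescence slope after compound addition differing from the mean of all tested samples at 99.7% confidence, mostly higher but some lower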;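 note: thallium influx through GIRK channels coupled to M4 in HEK293 cells with BTC-AM dye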); settings: at 10 µM, actives lie on both sides
# Muscarinic acetylcholine receptor M4 (Homo sapiens), sequence (P08173 whole entry, looked up): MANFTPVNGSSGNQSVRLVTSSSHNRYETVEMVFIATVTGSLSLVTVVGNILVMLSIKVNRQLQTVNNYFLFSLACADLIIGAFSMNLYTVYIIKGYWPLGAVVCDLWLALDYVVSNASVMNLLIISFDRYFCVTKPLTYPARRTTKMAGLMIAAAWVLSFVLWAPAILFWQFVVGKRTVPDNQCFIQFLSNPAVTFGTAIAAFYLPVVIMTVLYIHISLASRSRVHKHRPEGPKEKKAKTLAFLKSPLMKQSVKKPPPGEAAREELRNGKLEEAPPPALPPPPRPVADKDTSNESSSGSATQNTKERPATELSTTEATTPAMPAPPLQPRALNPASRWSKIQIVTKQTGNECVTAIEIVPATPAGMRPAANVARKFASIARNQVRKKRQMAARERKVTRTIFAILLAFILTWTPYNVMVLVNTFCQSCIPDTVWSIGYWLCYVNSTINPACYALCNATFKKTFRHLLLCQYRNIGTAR
# Procedure, shortened: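 assay system = HEK293 cells with M4 receptor and GIRK channels | medium = pH 7.3 thallium assay buffer | doses = 10 µM final, single point | timing = cells overnight at 37 °C, BTC-AM loading 1 h, reads 2 min total | signal = BTC-AM fluorescence, 1 Hz kinetic reads | read-out = post-addition slope, 15–24 s, of baseline-normalized fluorescence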
# [7] = inhibitors of Sendai virus-induced IRF3 signaling, primary screen, TLR/RLR signaling modifier project, cell-based, Sendai virus stimulus, luciferase, 10K MLSCN set (AID 602276;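 active = inhibition at or above 50% at 10 µM; inactive = inhibition below 50%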;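 note: firefly luciferase from ISG56 promoter only with Renilla not read in this screen; 0% = Sendai virus plus DMSO and 100% = medium plus DMSO without virus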); settings: HEK293 RL24 IRF3 luciferase reporter, at 10 µM, stronger effect = higher value
# [8] = inhibitors of poly I:C-induced TLR3 signaling, primary screen, cell-based, poly I:C stimulus, luciferase, 10K MLSCN set (AID 602277); settings: HEK293-TLR3 RL24 IRF3 luciferase reporter, at 10 µM, stronger effect = higher value
SMILES,cell count [1],inhibition [1],inhibition of aggregation [2],nuclei count [2],inhibition [3],nuclei count [3],fluorescence slope [4],NADPH fluorescence slope [5],fluorescence slope [6],inhibition [7],inhibition [8]
COc1ccc(-c2cn3cc(C)ccc3n2)cc1OC,442,-10.5% (inactive),-3.3% (inactive),103%,-4.7% (inactive),109%,-0.357 (inactive),-3e-05 (inactive),0.00466 (inactive),29.4% (inactive),-10.4% (inactive)
COc1ccc2oc(C)c(C(=O)Cn3ccnc3)c2c1,488,-7.3% (inactive),22.7% (inactive),54.3%,-16% (inactive),108%,-0.578 (inactive),-1.5e-05 (inactive),0.00618 (inactive),-26.4% (inactive),-28.5% (inactive)
O=C(CNS(=O)(=O)c1ccc(Br)s1)N1CCN(c2ncccn2)CC1,352,2.7% (inactive),13.7% (inactive),101%,-48.3% (inactive),86.3%,-0.532 (inactive),-0.000106 (inactive),0.00447 (inactive),-5.84% (inactive),-10.7% (inactive)
Cc1nc(NCc2ccccn2)c2ccccc2n1,416,-13.6% (inactive),13% (inactive),69.7%,-49.1% (inactive),121%,-0.572 (inactive),-4.7e-05 (inactive),0.00634 (inactive),4.35% (inactive),-44.1% (inactive)
Cc1cccc(-n2c(N)c(C(=O)N3CCN(C)CC3)sc2=S)c1,786,0.5% (inactive),-24.6% (inactive),96.9%,-25.5% (inactive),114%,-0.56 (inactive),-2.7e-06 (inactive),0.00592 (inactive),-4.11% (inactive),6.8% (inactive)
c1coc(-c2nnc(-c3cccs3)o2)c1,497,-1.7% (inactive),13.3% (inactive),75%,-7.2% (inactive),115%,-0.51 (inactive),-6.6e-07 (inactive),0.00586 (inactive),-25.9% (inactive),-87.8% (inactive)
CC1(C)CC(=O)c2cnc(NC(=O)CSc3nc4ccccc4o3)nc2C1,257,-5.5% (inactive),-24.6% (inactive),87.1%,-79.9% (inactive),107%,-0.294 (inactive),-1.5e-05 (inactive),0.00793 (inactive),-3.99% (inactive),20% (inactive)
O=C(Nc1ncnc2sc3c(c12)CCCCC3)c1ccco1,260,-7% (inactive),32.4% (active),85.3%,62.2% (inactive),65.2%,-0.542 (inactive),-1.4e-05 (inactive),0.0064 (inactive),21.8% (inactive),22.6% (inactive)
Cc1ccc(S(=O)(=O)N(C)Cc2cc3ccccc3[nH]c2=O)cc1,544,-5% (inactive),12.8% (inactive),99.8%,29.4% (inactive),104%,-0.52 (inactive),-0.000101 (inactive),0.00517 (inactive),8.78% (inactive),70.5% (active)
CC1(C)CC(=O)c2cc(OCC(=O)N3CCN(c4ccccc4F)CC3)ccc2O1,550,-19.1% (inactive),-3.9% (inactive),94.6%,-101% (inactive),118%,-0.288 (inactive),-5.4e-06 (inactive),0.00419 (inactive),19.9% (inactive),0.776% (inactive)
N#Cc1c(NC(=O)CSc2nc(N)cc(=O)[nH]2)sc2c1CCCCCC2,728,-14% (inactive),-2% (inactive),115%,-105% (inactive),122%,-0.578 (inactive),-3.4e-05 (inactive),0.00398 (inactive),-11.2% (inactive),-48.5% (inactive)
Cc1cc(C(=O)N2CCN(C(c3ccccc3)c3ccccc3)CC2)no1,303,-17.6% (inactive),32.7% (inactive),73.4%,-17.5% (inactive),84.1%,-0.433 (inactive),-5.3e-05 (inactive),0.00719 (inactive),14.8% (inactive),12.2% (inactive)
O=S(=O)(NCCc1ccccc1F)c1cccc(S(=O)(=O)N2CCOCC2)c1,434,5.7% (inactive),6.4% (inactive),105%,-14.8% (inactive),110%,-0.584 (inactive),1.5e-06 (inactive),0.00428 (inactive),9.49% (inactive),13% (inactive)
COc1ccc(C2=Nn3c(nnc3-c3cccnc3)SC2)cc1,367,-0.8% (inactive),6.7% (inactive),104%,25.5% (inactive),109%,-0.464 (inactive),1.1e-05 (inactive),0.00808 (inactive),5.59% (inactive),7.82% (inactive)
